Experimental data: ChEMBL document CHEMBL2331265, “Physangulidine A, a withanolide from Physalis angulata, perturbs the cell cycle and induces cell death by apoptosis in prostate cancer cells” (2013)
Activity calls are given as the source filed them. The calls are words filed in the database; no cut-off is given here.

Legend:
DU-145 [1] = test: Induction of apoptosis in human DU145 cells assessed as late apoptotic cells at 10 uM after 48 hrs using annexin V and propidium iodide staining by flow cytometric analysis relative to control; assay type: functional
How it was run: (§1)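 DU145 plated at 2 × 10^5 per well and adhered 18 h. Then 5 or 10 μM compound, DMSO or untreated, for 24, 48 or 72 h. Trypsinized, PBS-washed, stained with annexin V-FITC plus propidium iodide. By flow cytometry, quadrants scored as viable, apoptotic (annexin+/PI−), necrotic (PI+ only) or late apoptotic/necrotic (double positive).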

DU-145 [2] = test: Cell cycle arrest in human DU145 cells assessed as accumulation at G1 phase at 10 uM after 48 hrs using propidium iodide staining by flow cytometry (reference value: 37%); assay type: functional
DU-145 [3] = test: Induction of apoptosis in human DU145 cells assessed as necrotic cells at 10 uM after 48 hrs using annexin V and propidium iodide staining by flow cytometric analysis relative to control; assay type: functional; how it was run: as §1
PC-3 [4] = test: Antiproliferative activity against human PC3 cells at 10 uM; assay type: functional, cell-based
How it was run: (§2)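 DU145 in DMEM and PC3 in F-12K, each with 10% FBS and penicillin/streptomycin, at 37 °C, 5% CO2. Compound added directly to the medium. Antiproliferative activity read after three days of treatment.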

DU-145 [5] = test: Cell cycle arrest in human DU145 cells assessed as accumulation at G2/M phase at 10 uM after 24 hrs using propidium iodide staining by flow cytometry (reference value: 31%); assay type: functional
DU-145 [6] = test: Inhibition of mitosis in human DU145 cells assessed as condensed chromosomes and mitotic spindles formation at 10 uM after 24 hrs by fluorescent microscopy; assay type: functional, cell-based
How it was run: (§3)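 DU145 plated at 2.5 × 10^4 on glass coverslips, 18 h. Then 10 μM compound for 24 or 48 h, or DMSO for 48 h. Fixed in 4% paraformaldehyde, permeabilized with 0.1% Triton X-100, blocked with 3% BSA. Stained with Alexa Fluor 488 anti-α-tubulin (60 min) and DAPI, then imaged by confocal microscopy for aberrant mitotic figures.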

DU-145 [7] = test: Induction of apoptosis in human DU145 cells using annexin V and propidium iodide staining at 5 uM after 72 hrs by flow cytometric analysis; assay type: functional; how it was run: as §1
DU-145 [8] = test: Antiproliferative activity against human DU145 cells at 10 uM; assay type: functional, cell-based; how it was run: as §2
DU-145 [9] = test: Induction of apoptosis in human DU145 cells assessed as late apoptotic cells at 10 uM after 24 hrs using annexin V and propidium iodide staining by flow cytometric analysis relative to control; assay type: functional; how it was run: as §1
PC-3 [10] = test: Inhibition of colony formation in human PC3 cells at 2.5 to 10 uM after 10 days by clonogenic assay; assay type: functional, cell-based
How it was run: (§4)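 DU145 or PC3 plated at 3 × 10^2 per well and adhered 18 h. Then 2.5, 5 or 10 μM compound, DMSO or medium alone. Grown 10 days until colonies were visible. Colonies fixed in 4% paraformaldehyde and stained with 0.25% crystal violet in 25% methanol.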

DU-145 [11] = test: Cell cycle arrest in human DU145 cells assessed as accumulation at G2/M phase at 10 uM after 48 hrs using propidium iodide staining by flow cytometry (reference value: 36%); assay type: functional
DU-145 [12] = test: Induction of apoptosis in human DU145 cells assessed as necrotic cells at 10 uM after 72 hrs using annexin V and propidium iodide staining by flow cytometric analysis relative to control; assay type: functional; how it was run: as §1
DU-145 [13] = test: Inhibition of mitosis in human DU145 cells assessed as abnormal mitosis at 10 uM after 48 hrs by fluorescent microscopy; assay type: functional, cell-based; how it was run: as §3
DU-145 [14] = test: Induction of apoptosis in human DU145 cells assessed as viable cells at 10 uM after 48 hrs using annexin V and propidium iodide staining by flow cytometric analysis relative to control; assay type: functional; conditions: DU-145, 48 h, read-out: Activity; how it was run: as §1
DU-145 [15] = test: Induction of cell death in human DU145 cells at 10 uM after 72 hrs by trypan blue exclusion assay; assay type: functional
How it was run: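 DU145 left untreated, or given 10 μM compound or DMSO, for 72 h. All adherent and floating cells harvested, stained with trypan blue and counted at once. Result is % blue (nonviable) cells, mean of three independent experiments with standard error.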

DU-145 [16] = test: Induction of apoptosis in human DU145 cells assessed as PARP-1 cleavage at 10 uM after 24 hrs by immunoblotting; assay type: functional, cell-based
How it was run: (§5)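 Cells treated with 10 μM compound or DMSO over a time course. Lysed in Tris/NaCl/EDTA/deoxycholate/IGEPAL buffer, pH 7.5, with protease and phosphatase inhibitors. Protein measured by BCA and equal amounts immunoblotted. Membranes blocked in 5% milk, then probed overnight at 4 °C with anti-PARP-1 (200 ng/mL; full length 116 kDa, cleaved 89 kDa) or anti-cleaved caspase-3 (1:1000). GAPDH loading control, chemiluminescent detection.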

DU-145 [17] = test: Induction of apoptosis in human DU145 cells assessed as late apoptotic cells at 10 uM after 72 hrs using annexin V and propidium iodide staining by flow cytometric analysis relative to control; assay type: functional; how it was run: as §1
DU-145 [18] = test: Inhibition of colony formation in human DU145 cells at 2.5 to 10 uM after 10 days by clonogenic assay; assay type: functional, cell-based; how it was run: as §4
DU-145 [19] = test: Induction of apoptosis in human DU145 cells assessed as caspase-3 activation at 10 uM after 24 hrs by immunoblotting; assay type: functional, cell-based; how it was run: as §5
PC-3 [20] = test: Induction of apoptosis in human PC3 cells assessed as DNA fragmentation formation at 10 uM after 48 to 72 hrs […]; assay type: functional, cell-based
How it was run: (§6)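 Cells (2 × 10^6, adherent plus floating) collected after 10 μM compound or DMSO. Lysed in 1% NP-40/EDTA/Tris, treated with RNase A (1 h, 37 °C) then proteinase K (1 h, 50 °C). Phenol–chloroform extracted, precipitated with isopropanol. Run on a 1.8% agarose gel, ethidium bromide stained, UV read for the oligonucleosomal DNA ladder.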

DU-145 [21] = test: Induction of apoptosis in human DU145 cells assessed as early apoptotic cells at 10 uM after 72 hrs using annexin V and propidium iodide staining by flow cytometric analysis relative to control; assay type: functional; how it was run: as §1
DU-145 [22] = test: Induction of apoptosis in human DU145 cells assessed as DNA fragmentation formation at 10 uM after 48 to 72 hrs […]; assay type: functional, cell-based; how it was run: as §6
PC-3 [23] = test: Induction of apoptosis in human PC3 cells assessed as caspase-3 activation at 10 uM after 24 to 72 hrs by immunoblotting; assay type: functional, cell-based; how it was run: as §5
DU-145 [24] = test: Induction of apoptosis in human DU145 cells using annexin V and propidium iodide staining at 5 uM after 24 hrs by flow cytometric analysis; assay type: functional; how it was run: as §1
DU-145 [25] = test: Induction of apoptosis in human DU145 cells using annexin V and propidium iodide staining at 5 uM after 48 hrs by flow cytometric analysis; assay type: functional; how it was run: as §1
DU-145 [26] = test: Induction of apoptosis in human DU145 cells assessed as early apoptotic cells at 10 uM after 48 hrs using annexin V and propidium iodide staining by flow cytometric analysis relative to control; assay type: functional; how it was run: as §1
DU-145 [27] = test: Cell cycle arrest in human DU145 cells assessed as accumulation at S phase at 10 uM after 24 hrs using propidium iodide staining by flow cytometry (reference value: 28%); assay type: functional
DU-145 [28] = test: Induction of apoptosis in human DU145 cells assessed as viable cells at 10 uM after 72 hrs using annexin V and propidium iodide staining by flow cytometric analysis relative to control; assay type: functional; conditions: DU-145, 72 h, read-out: Activity; how it was run: as §1
DU-145 [29] = test: Induction of apoptosis in human DU145 cells assessed as PARP-1 cleavage at 10 uM after 48 to 72 hrs by immunoblotting; assay type: functional, cell-based; how it was run: as §5
DU-145 [30] = test: Cell cycle arrest in human DU145 cells assessed as accumulation at S phase at 10 uM after 48 hrs using propidium iodide staining by flow cytometry (reference value: 25%); assay type: functional
DU-145 [31] = test: Induction of apoptosis in human DU145 cells assessed as necrotic cells at 10 uM after 24 hrs using annexin V and propidium iodide staining by flow cytometric analysis relative to control; assay type: functional; how it was run: as §1
PC-3 [32] = test: Induction of apoptosis in human PC3 cells assessed as PARP-1 cleavage at 10 uM after 24 to 72 hrs by immunoblotting; assay type: functional, cell-based; how it was run: as §5
DU-145 [33] = test: Cell cycle arrest in human DU145 cells assessed as accumulation at G1 phase at 10 uM after 24 hrs using propidium iodide staining by flow cytometry (reference value: 39%); assay type: functional
DU-145 [34] = test: Induction of apoptosis in human DU145 cells assessed as caspase-3 activation at 10 uM after 48 to 72 hrs by immunoblotting; assay type: functional, cell-based; how it was run: as §5
DU-145 [35] = test: Antiproliferative activity against human DU145 cells by SRB assay; assay type: functional
DU-145 [36] = test: Induction of apoptosis in human DU145 cells assessed as viable cells at 10 uM after 24 hrs using annexin V and propidium iodide staining by flow cytometric analysis relative to control; assay type: functional; conditions: DU-145, 24 h, read-out: Activity; how it was run: as §1
DU-145 [37] = test: Induction of apoptosis in human DU145 cells assessed as early apoptotic cells at 10 uM after 24 hrs using annexin V and propidium iodide staining by flow cytometric analysis relative to control; assay type: functional; how it was run: as §1

**Q.** `C[C@@H]1CC[C@H]2[C@H]3[C@H](O[C@]4([C@]5(O)CC6(C)C(=O)OC5C[C@@]6(C)O)CC[C@@]31O4)[C@H]1O[C@]13CC=CC(=O)[C@]23C` [PHYSANGULIDINE A] was tested. Which Activity (DU-145 [1]) did it give?
**A.** 13.9%

**Q.** What about the Activity (DU-145 [2]) of the same molecule?
**A.** 7%

**Q.** And the Activity (DU-145 [3])?
**A.** 0.604%

**Q.** What about the inhibition (PC-3 [4]) of the same molecule?
**A.** Active

**Q.** And the Activity (DU-145 [5])?
**A.** 49%

**Q.** What about the inhibition (DU-145 [6]) of the same molecule?
**A.** Active

**Q.** And the Activity (DU-145 [7])?
**A.** 11.5%

**Q.** And the inhibition (DU-145 [8])?
**A.** Active

**Q.** And the Activity (DU-145 [9])?
**A.** 3.71%

**Q.** What about the inhibition (PC-3 [10]) of the same molecule?
**A.** Active

**Q.** What about the Activity (DU-145 [11]) of the same molecule?
**A.** 66%

**Q.** What about the Activity (DU-145 [12]) of the same molecule?
**A.** 0.308%

**Q.** And the inhibition (DU-145 [13])?
**A.** Active

**Q.** What about the viability at 10 µM (DU-145 [14]) of the same molecule?
**A.** 53.2%

**Q.** And the Activity (DU-145 [15])?
**A.** 90%

**Q.** What about the Activity (DU-145 [16]) of the same molecule?
**A.** inactive

**Q.** What about the Activity (DU-145 [17]) of the same molecule?
**A.** 28.4%

**Q.** What about the inhibition (DU-145 [18]) of the same molecule?
**A.** Active

**Q.** What about the Activity (DU-145 [19]) of the same molecule?
**A.** inactive

**Q.** And the Activity (PC-3 [20])?
**A.** Active

**Q.** What about the Activity (DU-145 [21]) of the same molecule?
**A.** 46.4%

**Q.** What about the Activity (DU-145 [22]) of the same molecule?
**A.** Active

**Q.** What about the Activity (PC-3 [23]) of the same molecule?
**A.** Active

**Q.** What about the Activity (DU-145 [24]) of the same molecule?
**A.** 5.2%

**Q.** What about the Activity (DU-145 [25]) of the same molecule?
**A.** 9.2%

**Q.** And the Activity (DU-145 [26])?
**A.** 32.3%

**Q.** What about the Activity (DU-145 [27]) of the same molecule?
**A.** 37%

**Q.** What about the viability at 10 µM (DU-145 [28]) of the same molecule?
**A.** 24.9%

**Q.** And the Activity (DU-145 [29])?
**A.** Active

**Q.** What about the Activity (DU-145 [30]) of the same molecule?
**A.** 12%

**Q.** What about the Activity (DU-145 [31]) of the same molecule?
**A.** 0.77%

**Q.** What about the Activity (PC-3 [32]) of the same molecule?
**A.** Active

**Q.** What about the Activity (DU-145 [33]) of the same molecule?
**A.** 8%

**Q.** And the Activity (DU-145 [34])?
**A.** Active

**Q.** What about the GI50 (DU-145 [35]) of the same molecule?
**A.** 3.6 µM

**Q.** And the viability at 10 µM (DU-145 [36])?
**A.** 88.1%

**Q.** And the Activity (DU-145 [37])?
**A.** 7.44%
